Results taken from the M2OR odorant receptor database.

Legend:
Conditions in all cases: stereoisomer not certain
[1] = target: T1, UniProt L7MU75
T1 sequence (whole entry): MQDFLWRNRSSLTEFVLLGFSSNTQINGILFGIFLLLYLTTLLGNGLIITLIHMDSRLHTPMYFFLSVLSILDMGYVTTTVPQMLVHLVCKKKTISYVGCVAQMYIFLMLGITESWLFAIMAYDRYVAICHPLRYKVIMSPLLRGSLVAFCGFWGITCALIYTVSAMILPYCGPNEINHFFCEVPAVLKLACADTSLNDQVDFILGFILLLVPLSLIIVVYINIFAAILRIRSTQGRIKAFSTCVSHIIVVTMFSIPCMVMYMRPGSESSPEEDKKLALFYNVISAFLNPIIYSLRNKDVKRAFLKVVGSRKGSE
Outline: (§1)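 Whether a receptor–molecule pair is responsive (active) rests on the original authors' judgment that its measured signal was statistically different from baseline. Pairs without that judgment are non-responsive (inactive). Sources used varied assay methods, commonly transient luciferase assays in mammalian cell lines.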

[2] = target: T2, UniProt L7N210
T2 sequence (whole entry): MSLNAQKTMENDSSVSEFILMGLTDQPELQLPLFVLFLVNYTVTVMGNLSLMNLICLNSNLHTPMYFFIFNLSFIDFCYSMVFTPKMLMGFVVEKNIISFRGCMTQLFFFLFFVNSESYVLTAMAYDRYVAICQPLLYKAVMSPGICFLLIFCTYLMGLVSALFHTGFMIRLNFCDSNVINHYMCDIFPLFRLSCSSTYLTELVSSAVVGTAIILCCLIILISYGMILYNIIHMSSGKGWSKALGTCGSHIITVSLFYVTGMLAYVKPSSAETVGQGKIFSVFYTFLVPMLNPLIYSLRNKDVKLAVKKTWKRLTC
Outline: as §1

[3] = target: T3, UniProt Q3KPB0
T3 sequence (whole entry): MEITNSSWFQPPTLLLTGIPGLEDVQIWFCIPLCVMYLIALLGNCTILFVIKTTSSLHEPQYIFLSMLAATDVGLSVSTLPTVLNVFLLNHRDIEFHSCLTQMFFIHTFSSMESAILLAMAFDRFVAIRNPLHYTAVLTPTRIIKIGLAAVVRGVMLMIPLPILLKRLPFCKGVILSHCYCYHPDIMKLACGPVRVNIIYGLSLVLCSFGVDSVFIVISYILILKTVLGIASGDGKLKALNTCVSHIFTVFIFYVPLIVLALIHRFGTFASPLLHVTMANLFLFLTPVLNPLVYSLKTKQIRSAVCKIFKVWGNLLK
Outline: as §1

[4] = target: T4, UniProt Q3U0P3
T4 sequence (whole entry): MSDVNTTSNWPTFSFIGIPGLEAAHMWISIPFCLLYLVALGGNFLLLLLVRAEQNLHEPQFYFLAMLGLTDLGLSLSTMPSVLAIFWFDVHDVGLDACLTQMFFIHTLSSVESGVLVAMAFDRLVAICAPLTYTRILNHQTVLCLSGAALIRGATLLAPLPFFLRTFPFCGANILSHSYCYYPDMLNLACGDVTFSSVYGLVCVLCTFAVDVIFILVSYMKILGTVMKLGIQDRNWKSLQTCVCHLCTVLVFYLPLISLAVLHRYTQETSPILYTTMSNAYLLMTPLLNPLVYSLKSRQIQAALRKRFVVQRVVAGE
Outline: as §1

[5] = target: T5, UniProt Q7TQU8
T5 sequence (whole entry): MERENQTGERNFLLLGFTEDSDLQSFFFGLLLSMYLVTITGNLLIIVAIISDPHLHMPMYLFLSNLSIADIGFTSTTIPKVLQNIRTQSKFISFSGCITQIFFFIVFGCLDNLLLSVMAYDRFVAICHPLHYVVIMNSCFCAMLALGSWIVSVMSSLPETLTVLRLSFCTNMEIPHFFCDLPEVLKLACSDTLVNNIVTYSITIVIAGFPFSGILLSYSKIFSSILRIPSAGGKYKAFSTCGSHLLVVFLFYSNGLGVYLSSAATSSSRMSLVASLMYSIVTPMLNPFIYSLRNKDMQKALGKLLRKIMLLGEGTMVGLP
Outline: as §1

Measured: odorant receptor agonist call;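 further: active if original authors judged signal statistically different from baseline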

O=C([O-])CCCCCCCC(=O)[O-].[H+].[H+]
inactive: [1] | [2] | [3] | [4] | [5]

CCCCCC(C=O)=Cc1ccccc1
inactive: [1] | [2] | [3] | [4] | [5]

CC(=O)OCCc1ccccc1
active: [2]
inactive: [1] | [3] | [4] | [5]

CC(=O)OCc1ccc2c(c1)OCO2
active: [2]
inactive: [1] | [3] | [4] | [5]

CCOC(=O)CC(C)C
inactive: [1] | [2] | [3] | [4] | [5]

CC(=O)OC1(C)CCC23CC1C(C)(C)C2CCC3C (stereo not given)
inactive: [1] | [2] | [3]
active: [4] | [5]

COC(OC)c1ccccc1
inactive: [1] | [2] | [3] | [4] | [5]

O=C(O)CCCCCBr
inactive: [1] | [2] | [3] | [4] | [5]

CC(C)CS
inactive: [1] | [2] | [3] | [4] | [5]

CC(=O)C1(C)CC2=C(CCCC2(C)C)CC1C (stereo not given)
inactive: [1] | [2] | [3] | [4] | [5]

CCC=CCCC=CC=O
inactive: [1] | [2] | [3] | [4] | [5]

CC1CC=CCCCCCCCCCC(=O)C1 (stereo not given)
inactive: [1] | [2] | [3] | [4] | [5]

COc1nccnc1C
inactive: [2] | [3] | [4] | [5]
active: [1]

C=C1C2CCC(C2)C1(C)C (stereo not given)
inactive: [1] | [2] | [3] | [4] | [5]

CSSSC
inactive: [1] | [2] | [3] | [4] | [5]

C=C(CC)CCCC(C)(C)O
inactive: [1] | [2] | [3] | [4] | [5]

C=CC(C)=CCC=C(C)CCC=C(C)C
inactive: [1] | [2] | [3] | [4] | [5]

O=C(O)C1CCC1
inactive: [1] | [2] | [3] | [4] | [5]

Cc1ccc(OC(=O)C(C)C)cc1
inactive: [1] | [2] | [3] | [4] | [5]

CCCC=O
inactive: [1] | [2] | [3] | [4] | [5]
